Tests used:
[1] = test system: DNA; assay: Binding affinity to calf thymus DNA assessed as relative fluorescence intensity by fluorescence emission spectra analysis relative to control; assay type: nucleic-acid assay; conditions: Bos taurus
How it was run: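 Fluorimetric titration: portions of ct-DNA (phosphate concentration determined spectroscopically; sonicated, filtered) added to compound in sodium cacodylate buffer pH 7.0, I = 0.05 mol dm-3; excitation 360–374 nm depending on compound to avoid inner filter effects, emission monitored at 400 nm; data corrected for dilution; fluorescence change expressed versus compound/ct-DNA ratio r.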

[2] = test system: DNA; assay: Binding affinity to calf thymus DNA assessed as hypochromic effect by UV-vis spectra analysis; assay type: nucleic-acid assay; set-up: concentration or dose not given beside the values; conditions: Bos taurus
[3] = test system: DNA; assay: Binding affinity to calf thymus DNA in sodium cacodylate buffer assessed as melting temperature at compound/DNA ratio 0.1 at pH 7; assay type: nucleic-acid assay; conditions: Bos taurus
How it was run: (§1)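 ct-DNA dissolved in sodium cacodylate buffer (I = 0.05 mol dm⁻³, pH 7), sonicated, filtered, with concentration taken spectroscopically as phosphate. Absorbance at 260 nm followed against temperature, heating 1 °C/min. Ligand absorbance subtracted and scale normalized. Tm taken as transition midpoint from first-derivative maximum or tangent method. ΔTm = Tm(complex) − Tm(free DNA). Error ±0.5 °C.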

[4] = Antiproliferative activity against human WI38 cells after 72 hrs by MTT assay; assay type: cell-based; conditions: WI-38, 72 h
How it was run: (§2)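 Cells seeded on day 0 at 1–3 × 10⁴ cells/ml, density set by each line's doubling time. Compounds added in five 10-fold dilutions (10⁻⁸–10⁻⁴ M), freshly prepared on test day, with DMSO solvent control matched to working concentrations. Incubated 72 h, then MTT read-out of dehydrogenase activity in viable cells gives percentage of growth. Four parallel samples per point, three independent experiments.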

[5] = test system: HeLa; assay: Antiproliferative activity against human HeLa cells after 72 hrs by MTT assay; assay type: functional, cell-based; how it was run: as §2
[6] = test system: MIA PaCa-2; assay: Antiproliferative activity against human MIAPaCa2 cells after 72 hrs by MTT assay; assay type: functional, cell-based; conditions: MIA PaCa-2, 72 h; how it was run: as §2
[7] = test system: SW-620; assay: Antiproliferative activity against human SW620 cells after 72 hrs by MTT assay; assay type: functional, cell-based; conditions: SW-620, 72 h; how it was run: as §2
[8] = test system: MCF7; assay: Antiproliferative activity against human MCF7 cells after 72 hrs by MTT assay; assay type: functional, cell-based; conditions: MCF7, 72 h; how it was run: as §2
[9] = test system: NCI-H460; assay: Antiproliferative activity against human H460 cells after 72 hrs by MTT assay; assay type: functional, cell-based; conditions: NCI-H460, 72 h; how it was run: as §2
[10] = test system: DNA; assay: Binding affinity to calf thymus DNA in sodium cacodylate buffer assessed as melting temperature at compound/DNA ratio 0.2 at pH 7; assay type: nucleic-acid assay; conditions: Bos taurus; how it was run: as §1
[11] = test system: DNA; assay: Binding affinity to calf thymus DNA in sodium cacodylate buffer assessed as melting temperature at compound/DNA ratio 0.3 at pH 7; assay type: nucleic-acid assay; conditions: Bos taurus; how it was run: as §1
[12] = test system: DNA; assay: Binding affinity to calf thymus DNA in sodium cacodylate buffer at compound/DNA ratio < 0.1 pH 7 by fluorimetric titration; assay type: nucleic-acid assay; conditions: Bos taurus
How it was run: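 Compound solution in sodium cacodylate buffer (pH 7.0, I = 0.05 mol dm⁻³) titrated with portions of ct-DNA (6.31 × 10⁻³ mol dm⁻³), data corrected for dilution. Excitation at 360–374 nm, chosen per compound to avoid inner filter effects, with emission monitored at 400 nm. Ks and n obtained by non-linear least-squares Scatchard fitting of data at r < 0.1.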

[13] = test system: DNA; assay: Binding affinity to calf thymus DNA in sodium cacodylate buffer at compound/DNA ratio 0.5 pH 7 by fluorimetric titration; assay type: nucleic-acid assay; conditions: Bos taurus

## COC(=O)/C(=C/c1ccc(-c2nc3cc(C(=N)NC(C)C)ccc3[nH]2)s1)c1ccccc1
[1]
  Flu intensity: 232 a.u.
[2]
  Activity: 18%
[3]
  ΔTm: 1.7 °C
[4]
  IC50: > 100 µM
[5]
  IC50: 30 µM
[6]
  IC50: 13 µM
[7]
  IC50: 62 µM
[8]
  IC50: 1 µM
[9]
  IC50: 37 µM
[10]
  ΔTm: 2.3 °C
[11]
  ΔTm: 2.7 °C

## COC(=O)c1cc2sc(-c3nc4cc(C(=N)NC(C)C)ccc4[nH]3)cc2c2ccccc12
[1]
  Flu intensity: 916 a.u.
[2]
  Activity: 15%
[12]
  log Ks: 4.7
[3]
  ΔTm: 3.9 °C
[4]
  IC50: 71 µM
[5]
  IC50: 15 µM
[6]
  IC50: 16 µM
[7]
  IC50: 29 µM
[8]
  IC50: 2 µM
[9]
  IC50: 24 µM
[10]
  ΔTm: 4.9 °C
[11]
  ΔTm: 5.8 °C

## CCOC(=O)/C(=C/c1ccc(-c2nc3cc(C(=N)NC(C)C)ccc3[nH]2)o1)c1ccc(C#N)cc1
[1]
  Flu intensity: 161 a.u.
[2]
  Activity: 10%
[3]
  ΔTm: 0.6 °C
[4]
  IC50: 36 µM
[5]
  IC50: 28 µM
[6]
  IC50: 21 µM
[7]
  IC50: 62 µM
[8]
  IC50: 2 µM
[9]
  IC50: 31 µM
[10]
  ΔTm: 0.8 °C
[11]
  ΔTm: 1.3 °C
[13]
  log Ks: 5.6

## CCOC(=O)c1cc2oc(-c3nc4cc(C(=N)NC(C)C)ccc4[nH]3)cc2c2cc(C#N)ccc12
[1]
  Flu intensity: 282 a.u.
[2]
  Activity: 10%
[12]
  log Ks: 5
[3]
  ΔTm: 1 °C
[4]
  IC50: > 100 µM
[5]
  IC50: 72 µM
[6]
  IC50: 61 µM
[7]
  IC50: 85 µM
[8]
  IC50: 6 µM
[9]
  IC50: > 100 µM
[10]
  ΔTm: 1.4 °C
[11]
  ΔTm: 1.6 °C

## COC(=O)/C(=C/c1ccc(-c2nc3cc(C(=N)NC(C)C)ccc3[nH]2)o1)c1ccccc1
[1]
  Flu intensity: 147 a.u.
[2]
  Activity: 8%
[3]
  ΔTm: 0 °C
[4]
  IC50: 13 µM
[5]
  IC50: 17 µM
[6]
  IC50: 19 µM
[7]
  IC50: 14 µM
[8]
  IC50: 9 µM
[9]
  IC50: 13 µM
[10]
  ΔTm: 0 °C
[11]
  ΔTm: 0 °C

## COC(=O)c1cc2oc(-c3nc4cc(C(=N)NC(C)C)ccc4[nH]3)cc2c2ccccc12
[1]
  Flu intensity: 790 a.u.
[2]
  Activity: 51%
[12]
  log Ks: 4.2
[3]
  ΔTm: 1.8 °C
[4]
  IC50: > 100 µM
[5]
  IC50: 18 µM
[6]
  IC50: 21 µM
[7]
  IC50: 35 µM
[8]
  IC50: 1 µM
[9]
  IC50: 18 µM
[10]
  ΔTm: 2.6 °C
[11]
  ΔTm: 3.8 °C

Reference: ChEMBL document CHEMBL1154473, “Synthesis, antitumor evaluation and DNA binding studies of novel amidino-benzimidazolyl substituted derivatives of furyl-phenyl- and thienyl-phenyl-acrylates, naphthofurans and naphthothiophenes” (Eur J Med Chem, 2008)
